In ChEMBL document CHEMBL1121883, “1-(Naphthylalkyl)-1H-imidazole derivatives, a new class of anticonvulsant agents” (J Med Chem, 1981):
Values joined by “and” are separate entries in the source; they are usually repeats but may differ in a detail not shown here. Equal values may be shown once.

Experiments:
Rattus norvegicus [1] = assay: Dose of compound causing a neurological deficit in 50% of rat after po administration.; assay type: functional
How it was run: (§1)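 Rats (Simonsen Sprague-Dawley-derived, 80-110 g, groups of 8-10) placed on a suspended 16-gauge, 65-cm copper wire just before electroshock. Deficit scored as inability to remain for 8 s. Pretreatment was 15 min ip or 30 min oral. Quantal data analysed by Litchfield-Wilcoxon to give ND50 with 95% limits.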

Rattus norvegicus [2] = assay: Compound was evaluated for anticonvulsant activity by maximal electroshock assay(MES) in rat after ip administration; 8-23; assay type: functional
How it was run: (§2)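 Male Simonsen Sprague-Dawley-derived rats, 80-110 g, groups of 8-10, dosed with compound or aqueous vehicle; pretreatment 15 min after ip or 30 min after oral dosing. Transcorneal electroshock, 150 mA, 60 Hz, 0.2 s, given after the wire test. ED50 with 95% confidence limits from quantal data by Litchfield-Wilcoxon.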

Mus musculus [3] = assay: Protective index is defined as ND50 (i.p.) divided by MES ED50(i.p.); assay type: functional
How it was run: (§3)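 Ratio of ND50 from the wire traction test to MES ED50, both measured by the same route (ip or oral) in the same animals. Quantal dose-response data for each were evaluated by Litchfield-Wilcoxon.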

Rattus norvegicus [4] = assay: Compound was evaluated for anticonvulsant activity by maximal electroshock assay(MES) in rat after po administration; 34-83; assay type: functional; how it was run: as §2
Mus musculus [5] = assay: Dose of compound causing a neurological deficit in 50% of mice after ip administration; 79-125; assay type: functional
How it was run: (§4)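 Traction test in male Hilltop ICR-derived mice (19-30 g, groups of 8-10) just before electroshock, 15 min after ip or 30 min after oral dosing. Mice placed on a 16-gauge, 65-cm copper wire 40 cm above the table; deficit scored as failure to stay on for 10 s. ND50 with 95% limits by Litchfield-Wilcoxon.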

Rattus norvegicus [6] = assay: Dose of compound causing a neurological deficit in 50% of rat after ip administration.; assay type: functional; how it was run: as §1
Mus musculus [7] = assay: Compound was evaluated for anticonvulsant activity by maximal electroshock assay(MES) in mice after ip administration; 14-23; assay type: functional
How it was run: (§5)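 Male Hilltop ICR-derived mice (19-30 g), groups of 8-10, dosed ip with compound or aqueous vehicle. After 15 min pretreatment, a transcorneal 60-Hz, 50 mA shock was given for 0.2 s. Just before the shock, each mouse was tested on a horizontal wire (10 s). Quantal data were analysed by Litchfield-Wilcoxon to give ED50 with 95% confidence limits.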

Mus musculus [8] = assay: Dose causing a neurological deficit in 50% of mice following p.o. administration.; assay type: functional; how it was run: as §4
Mus musculus [9] = assay: Compound was evaluated for anticonvulsant activity by maximal electroshock assay(MES) in mice after po administration; 68-149; assay type: functional
How it was run: (§6)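 Male Hilltop ICR-derived mice (19-30 g), groups of 8-10, given compound or aqueous vehicle orally. The transcorneal 60-Hz shock (50 mA, 0.2 s) followed a 30 min pretreatment and a wire-hang neurological check (10 s). ED50 and 95% confidence limits were obtained from quantal data by the Litchfield-Wilcoxon method.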

Mus musculus [10] = assay: Protective index defined as ND50 (p.o.) divided by MES ED50(op); assay type: functional; how it was run: as §3
Mus musculus [11] = assay: Dose of compound causing a neurological deficit in 50% of mice after ip administration; assay type: functional; how it was run: as §4
Mus musculus [12] = assay: Anticonvulsant activity in mouse maximal electroshock assay following i.p. administration.; assay type: functional; conditions: ip; how it was run: as §5
Mus musculus [13] = assay: Compound was evaluated for anticonvulsant activity by maximal electroshock assay(MES) in mice after po administration; 55-105; assay type: functional; how it was run: as §6
Mus musculus [14] = assay: Dose of compound causing a neurological deficit in 50% of mice after ip administration; 53-96; assay type: functional; how it was run: as §4
Rattus norvegicus [15] = assay: Compound was evaluated for anticonvulsant activity by maximal electroshock assay(MES) in rat after po administration; 31-105; assay type: functional; how it was run: as §2
Mus musculus [16] = assay: Compound was evaluated for anticonvulsant activity by maximal electroshock assay(MES) in mice after ip administration; 18-25; assay type: functional; how it was run: as §5
Mus musculus [17] = assay: Dose of compound causing a neurological deficit in 50% of mice after ip administration; 34-82; assay type: functional; how it was run: as §4
Mus musculus [18] = assay: Compound was evaluated for anticonvulsant activity by maximal electroshock assay(MES) in mice after ip administration; 14-24; assay type: functional; how it was run: as §5
Mus musculus [19] = assay: compound was evaluated for anticonvulsant activity by maximal electroshock assay(MES) in mice after ip administration.; assay type: functional
How it was run: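 Male Hilltop ICR-derived mice, 19-30 g, groups of 8-10, given compound or aqueous vehicle […] before transcorneal electroshock (50 mA, 60 Hz, 0.2 s). Shock delivered after the traction test. ED50 with 95% confidence limits estimated from quantal data by Litchfield-Wilcoxon.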

Mus musculus [20] = assay: Dose causing a neurological deficit in 50% of mice after ip administration.; assay type: functional; how it was run: as §4
Mus musculus [21] = assay: Compound was evaluated for anticonvulsant activity by maximal electroshock assay(MES) in mice after ip administration; 62-102; assay type: functional; how it was run: as §5
Mus musculus [22] = assay: Compound was evaluated for anticonvulsant activity by maximal electroshock assay(MES) in mice after ip administration; 20-28; assay type: functional; how it was run: as §5
[23] = Lethal dose was measured in mice after ip administration.; assay type: toxicity, organism-based; conditions: mouse, in vivo
How it was run: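 Male Simonsen ICR-derived mice (16-24 g), groups of three, given compound ip in increasing doses within a behavioral screen. Deaths counted on day 5, and LD50 estimated from 5-day survival. Quantal data analysed by the Litchfield-Wilcoxon method.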

Mus musculus [24] = assay: Compound was evaluated for anticonvulsant activity by maximal electroshock assay(MES) in mice after po administration; 55-103; assay type: functional; how it was run: as §6
Mus musculus [25] = assay: Compound was evaluated for anticonvulsant activity by maximal electroshock assay(MES) in mice after ip administration; 12-15; assay type: functional; how it was run: as §5
Mus musculus [26] = assay: Compound was evaluated for anticonvulsant activity by maximal electroshock assay(MES) in mice after po administration; 29-53; assay type: functional; how it was run: as §6
Rattus norvegicus [27] = assay: Dose of compound causing a neurological deficit in 50% of rat after ip administration; 35-83; assay type: functional; how it was run: as §1
Rattus norvegicus [28] = assay: Compound was evaluated for anticonvulsant activity by maximal electroshock assay(MES) in rat after ip administration; 1.2-6.2; assay type: functional
Mus musculus [29] = assay: Dose of compound causing a neurological deficit in 50% of mice after ip administration; 61-69; assay type: functional; how it was run: as §4
Mus musculus [30] = assay: Compound was evaluated for anticonvulsant activity by maximal electroshock assay(MES) in mice after po administration; 69-90; assay type: functional; how it was run: as §6
Mus musculus [31] = assay: Compound was evaluated for anticonvulsant activity by maximal electroshock assay(MES) in mice after ip administration; 13-43; assay type: functional; how it was run: as §5
Mus musculus [32] = assay: Dose of compound causing a neurological deficit in 50% of mice after ip administration; 20-35; assay type: functional; how it was run: as §4
Mus musculus [33] = assay: Compound was evaluated for anticonvulsant activity by maximal electroshock assay(MES) in mice after po administration; 34-89; assay type: functional; how it was run: as §6
Mus musculus [34] = assay: compound was evaluated for anticonvulsant activity by maximal electroshock assay(MES) in mice after po administration.; assay type: functional
How it was run: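 Male Hilltop ICR-derived mice, 19-30 g, groups of 8-10, dosed orally with compound or aqueous vehicle. Transcorneal electroshock (50 mA, 60 Hz, 0.2 s) delivered 30 min after dosing, immediately after a wire-hang neurological test. ED50 with 95% confidence limits estimated from quantal data by Litchfield-Wilcoxon.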

Rattus norvegicus [35] = assay: Compound was evaluated for anticonvulsant activity by maximal electroshock assay(MES) in rat after ip administration.
Rattus norvegicus [36] = assay: Compound was evaluated for anticonvulsant activity by maximal electroshock assay(MES) in rat after po administration.; assay type: functional; how it was run: as §2
Mus musculus [37] = assay: Dose of compound causing a neurological deficit in 50% of mice after ip administration; 71-93; assay type: functional; how it was run: as §4
Mus musculus [38] = assay: Compound was evaluated for anticonvulsant activity by maximal electroshock assay(MES) in mice after ip administration; 38-55; assay type: functional; how it was run: as §5

`Cl.O=C(OC(Cn1ccnc1)c1ccc2ccccc2c1)c1ccccc1` (configuration not stated) gave an ND50 (Rattus norvegicus [1]) greater than 100 mg/kg, an ED50 (Rattus norvegicus [2]) of 14 mg/kg and a PI (Mus musculus [3]) of 5.2. The ED50 (Rattus norvegicus [4]) was 53 mg/kg, the ND50 (Mus musculus [5]) was 99 mg/kg and the ND50 (Rattus norvegicus [6]) was greater than 100 mg/kg. It also gave an ED50 (Mus musculus [7]) of 19 mg/kg.

`CCc1ccc2cc(C3(Cn4ccnc4)OCCO3)ccc2c1.Cl` showed an ND50 (Mus musculus [8]) greater than 200 mg/kg, an ED50 (Mus musculus [9]) of 100 mg/kg and a PI (Mus musculus [10]) greater than 2. The PI (Mus musculus [3]) was greater than 4, the ND50 (Mus musculus [11]) was greater than 100 mg/kg and the ED50 (Mus musculus [12]) was 25 mg/kg.

Work on `Cc1ccc2cccc(C(=O)Cn3ccnc3)c2c1.Cl` yielded an ED50 (Mus musculus [13]) of 74 mg/kg, an ND50 (Mus musculus [8]) greater than 300 mg/kg and an ND50 (Rattus norvegicus [1]) greater than 100 mg/kg. For the same compound, the PI (Mus musculus [10]) was >4.1 and >1.9, the PI (Mus musculus [3]) was 3.3 and the ND50 (Mus musculus [14]) was 73 mg/kg. It also gave an ED50 (Rattus norvegicus [15]) of 52 mg/kg and an ED50 (Mus musculus [16]) of 22 mg/kg.

For `COC(Cn1ccnc1)c1cccc2ccccc12` (configuration not stated), the ND50 (Mus musculus [17]) was 51 mg/kg, the PI (Mus musculus [3]) was 2.7 and the ED50 (Mus musculus [18]) was 19 mg/kg.

`COC(Cn1ccnc1)(OC)c1ccc2ccccc2c1` showed an ED50 (Mus musculus [19]) greater than 40 mg/kg and an ND50 (Mus musculus [20]) greater than 40 mg/kg.

For `COc1cc2cccc(C(=O)Cn3ccnc3)c2cc1OC.Cl`, the ED50 (Mus musculus [21]) was 79 mg/kg, the PI (Mus musculus [3]) was greater than 1.3 and the ND50 (Mus musculus [20]) was greater than 100 mg/kg.

For `Cc1ccc2cc(C(=O)Cn3ccnc3)ccc2c1.Cl`, the ND50 (Mus musculus [8]) was greater than 150 mg/kg, the ED50 (Mus musculus [22]) was 24 mg/kg and the PI (Mus musculus [10]) was greater than 2. It also gave a PI (Mus musculus [3]) greater than 4.3, an LD50 [23] greater than 100 mg/kg and an ED50 (Mus musculus [24]) of 76 mg/kg. The ND50 (Mus musculus [20]) was greater than 100 mg/kg.

`Br.CCc1ccc2cccc(C(=O)Cn3ccnc3)c2c1` gave an ND50 (Mus musculus [8]) greater than 100 mg/kg, an ED50 (Mus musculus [25]) of 13 mg/kg and a PI (Mus musculus [10]) greater than 2.5. For the same compound, the ED50 (Mus musculus [26]) was 40 mg/kg, the ND50 (Rattus norvegicus [27]) was 53 mg/kg and the ED50 (Rattus norvegicus [28]) was 3.1 mg/kg. It also gave an ND50 (Mus musculus [29]) of 65 mg/kg.

`Cc1cc2ccc(C(=O)Cn3ccnc3)cc2cc1C.Cl` showed an ED50 (Mus musculus [30]) of 78 mg/kg, an ND50 (Mus musculus [8]) greater than 100 mg/kg and an ED50 (Mus musculus [31]) of 25 mg/kg. For the same compound, the PI (Mus musculus [10]) was greater than 1.3, the PI (Mus musculus [3]) was greater than 4 and the ND50 (Mus musculus [20]) was greater than 100 mg/kg.

`CC1CCOC(Cn2ccnc2)(c2ccc3ccccc3c2)O1` (configuration not stated) gave an ND50 (Mus musculus [32]) of 26 mg/kg, an ND50 (Mus musculus [8]) greater than 100 mg/kg and an ED50 (Mus musculus [33]) of 56 mg/kg. It also gave a PI (Mus musculus [10]) greater than 1.8 and a PI (Mus musculus [3]) of 1.4.

`O=C1NC(=O)C(c2ccccc2)(c2ccccc2)N1` [PHENYTOIN] gave an ED50 (Mus musculus [34]) of 22 mg/kg, an ND50 (Mus musculus [8]) greater than 200 mg/kg and an ED50 (Rattus norvegicus [35]) of 21 mg/kg. The ND50 (Rattus norvegicus [1]) was greater than 300 mg/kg, the PI (Mus musculus [3]) was greater than 23.1 and the LD50 [23] was greater than 300 mg/kg. For the same compound, the ED50 (Rattus norvegicus [36]) was 85 mg/kg, the ND50 (Rattus norvegicus [6]) was greater than 300 mg/kg and the ND50 (Mus musculus [20]) was greater than 300 mg/kg. For the same compound, the ED50 (Mus musculus [12]) was 13 mg/kg.

`Cl.Clc1ccc(OC(Cn2ccnc2)c2ccc3ccccc3c2)cc1` (configuration not stated) showed an ND50 (Mus musculus [37]) of 82 mg/kg, a PI (Mus musculus [3]) of 1.8 and an ED50 (Mus musculus [38]) of 46 mg/kg.
